Data on 16 compounds can be found in ChEMBL document CHEMBL4152327, “Homopiperazine-rhodamine B adducts of triterpenoic acids are strong mitocans” (Eur J Med Chem, 2018).

One data set deals with NIH3T3. The experiment in a line: Cytotoxicity against mouse NIH/3T3 cells after 96 hrs by SRB assay. The format is cell-based. The conditions noted are these: NIH3T3, 96 h. Put shortly: (§1)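 SRB assay; cells exposed to compound for 96 h. EC50 in µM averaged from three independent experiments, each in triplicate, with 95% confidence interval and mean ± standard mean error. Assay cut-off 30 µM.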
For orientation: In SRB staining, fixed cells bind dye roughly in proportion to their protein.

The test system of a further data set is A2780. The experiment in a line: Cytotoxicity against human A2780 cells after 96 hrs by SRB assay. The format is functional, cell-based. The note with it: A2780, 96 h. The procedure, abridged: as §1
The subject of another data set is HT-29. The experiment in a line: Cytotoxicity against human HT-29 cells after 96 hrs by SRB assay. The format is functional, cell-based. The conditions noted are these: HT-29, 96 h. The procedure, abridged:
as §1

Another data set relates to MCF7. The experiment in a line: Cytotoxicity against human MCF7 cells after 96 hrs by SRB assay. The class given is functional, cell-based. The conditions noted are these: MCF7, 96 h. The procedure, abridged: as §1
The next data set has as its system A-375. The experiment in a line: Cytotoxicity against human A375 cells after 96 hrs by SRB assay. The class given is functional, cell-based. The note with it: A-375, 96 h. The procedure, abridged:
as §1

Another data set deals with SW-1736. The experiment in a line: Cytotoxicity against human SW1736 cells after 96 hrs by SRB assay. The class given is functional, cell-based. The note with it: SW-1736, 96 h. The procedure, abridged: as §1
The nature of data set [1]: Selectivity index, ratio of EC50 for mouse NIH/3T3 cells to EC50 for human A2780 cells. The class given is toxicity. The note with it: NIH/3T3 cells and A2780 cells, read-out: Ratio EC50.
Data set [2] can be described thus: Drug uptake in mitochondria of human A2780 cells at 100 nM after 24 hrs by rhodamine 123 staining-based fluorescence microscopic method. The format is ADME. The conditions noted are these: a2780, 24 h, 0.1 µM. The procedure, abridged:
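A2780 cells, about 1·10^6 per 25 cm² flask, grown 24 h, then given fresh medium containing compound for 24 h (blank medium as control). Cells collected, centrifuged at 1200 rpm and 4 °C, washed in PBS, then mixed with Hoechst 33342/Rhodamine 123 solution (10 µg/ml). Incubated 30 min at 37 °C in the dark, washed, and viewed by epifluorescence microscopy.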

Each structure is given as a SMILES string.

`CC(=O)O[C@@H]1CC[C@@]2(C)[C@@H](CC[C@]3(C)[C@@H]2C(=O)C=C2[C@@H]4[C@@H](C)[C@H](C)CC[C@]4(C)CC[C@]23C)[C@@]1(C)C(=O)N1CCCNCC1`: the EC50 (in general, the midpoint of the concentration-response curve) in the data set with NIH3T3 amounted to 900 nM; with A2780, 2850 nM; with HT-29 it was 1990 nM; with MCF7, 2410 nM; in the data set on A-375, 3210 nM.
As for `C=C(C)[C@@H]1CC[C@]2(C(=O)N3CCCNCC3)CC[C@]3(C)[C@H](CC[C@@H]4[C@@]5(C)CC[C@H](OC(C)=O)C(C)(C)[C@@H]5CC[C@]43C)[C@@H]12`, the EC50 with NIH3T3 amounted to 1050 nM; in the data set with A2780, 1610 nM; in the data set on HT-29 it was 1470 nM; in the data set on MCF7, 1520 nM; in the data set with SW-1736, 1840 nM.
For `CC(=O)O[C@@H]1CC[C@@]2(C)[C@@H](CC[C@]3(C)[C@@H]2C(=O)C=C2[C@@H]4[C@@H](C)[C@H](C)CC[C@]4(C)CC[C@]23C)[C@@]1(C)C(=O)NCc1ccccc1`, the EC50 in the data set with NIH3T3 was found to be 28100 nM; in the data set on A2780 it was 10800 nM; with HT-29 it was 20200 nM; in the data set on MCF7 it was 9800 nM; in the data set with A-375 it was 13700 nM.
For the compound `CCN(CC)c1ccc2c(-c3ccccc3C(=O)N3CCCN(C(=O)[C@]4(C)[C@@H]5CC[C@]6(C)[C@H](C(=O)C=C7[C@@H]8[C@@H](C)[C@H](C)CC[C@]8(C)CC[C@]76C)[C@@]5(C)CC[C@H]4OC(C)=O)CC3)c3ccc(=[N+](CC)CC)cc-3oc2c1`, the concentration giving a half-maximal response (EC50) in the data set on NIH3T3 stood at 400 nM; in the data set on A2780, 450 nM; in the data set on HT-29, 500 nM; in the data set with MCF7, 390 nM; in the data set with A-375 it was 510 nM.
Consider `CCN(CC)c1ccc2c(-c3ccccc3C(=O)N3CCCN(C(=O)[C@@]4(C)CC[C@]5(C)CC[C@]6(C)C(=CC(=O)[C@@H]7[C@@]8(C)CC[C@H](OC(C)=O)C(C)(C)[C@@H]8CC[C@]76C)[C@@H]5C4)CC3)c3ccc(=[N+](CC)CC)cc-3oc2c1`, for which the 50% effective concentration (EC50) in the data set with NIH3T3 was found to be 330 nM; with A2780 it was 220 nM; in the data set on HT-29, 280 nM; in the data set with MCF7 it was 220 nM; in the data set with SW-1736, 220 nM; with A-375 it was 760 nM.
Regarding `CC(=O)O[C@H]1CC[C@]2(C)[C@H]3CC=C4[C@@H]5CC(C)(C)CC[C@]5(C(=O)N5CCCNCC5)CC[C@@]4(C)[C@]3(C)CC[C@H]2C1(C)C`, the EC50 with NIH3T3 was 1230 nM; in the data set on A2780, 2310 nM; in the data set with HT-29 it was 1300 nM; with MCF7 it was 1500 nM; in the data set with SW-1736 it was 3250 nM; in the data set on A-375, 2300 nM.
`CCN(CC)c1ccc2c(-c3ccccc3C(=O)O[C@@H]3CC[C@@]4(C)[C@@H](CC[C@]5(C)[C@@H]4C(=O)C=C4[C@@H]6[C@@H](C)[C@H](C)CC[C@]6(C)CC[C@]45C)[C@@]3(C)C(=O)OC)c3ccc(=[N+](CC)CC)cc-3oc2c1`: the EC50 in the data set with NIH3T3 worked out at 190 nM; in the data set on A2780 it was 300 nM; with HT-29, 290 nM; in the data set on MCF7, 230 nM; in the data set on A-375, 360 nM.
For the compound `C[C@H]1[C@H](C)CC[C@]2(C)CC[C@]3(C)C(=CC(=O)[C@@H]4[C@@]5(C)CC[C@@H](O)[C@](C)(C(=O)OCc6ccccc6)[C@@H]5CC[C@]43C)[C@H]12`, the EC50 with NIH3T3 was greater than 30000 nM; in the data set on A2780, 30100 nM; in the data set on HT-29, 28800 nM; in the data set with MCF7, 26400 nM; with SW-1736, 24800 nM; with A-375, 24800 nM.
As to `CCN(CC)c1ccc2c(-c3ccccc3C(=O)O[C@H]3CC[C@@]4(C)[C@@H](CC[C@]5(C)[C@@H]4C(=O)C=C4[C@@H]6[C@@H](C)[C@H](C)CC[C@]6(C)CC[C@]45C)[C@@]3(C)C(=O)NCc3ccccc3)c3ccc(=[N+](CC)CC)cc-3oc2c1`, the EC50 with NIH3T3 turned out to be 400 nM; in the data set on A2780, 530 nM; in the data set on HT-29, 550 nM; in the data set on MCF7, 490 nM; with A-375, 590 nM.
For `CC(=O)O[C@H]1CC[C@]2(C)[C@H]3CC=C4[C@@H]5[C@@H](C)[C@H](C)CC[C@]5(C(=O)N5CCCNCC5)CC[C@@]4(C)[C@]3(C)CC[C@H]2C1(C)C`, the concentration for a half-maximal effect (EC50) with NIH3T3 is 1810 nM; in the data set with A2780, 2210 nM; in the data set on HT-29 it was 1880 nM; in the data set with MCF7, 1610 nM; in the data set with A-375, 1950 nM.
`C[C@H]1[C@H](C)CC[C@]2(C)CC[C@]3(C)C(=CC(=O)[C@@H]4[C@@]5(C)CC[C@@H](O)[C@](C)(C(=O)NCc6ccccc6)[C@@H]5CC[C@]43C)[C@H]12`: the EC50 amounted to 4900 nM with NIH3T3; 10000 nM in the data set with A2780; 10700 nM with HT-29; 7300 nM in the data set with MCF7; 12800 nM with A-375.
On to `CC(=O)O[C@H]1CC[C@]2(C)[C@H]3C(=O)C=C4[C@@H]5C[C@@](C)(C(=O)N6CCCNCC6)CC[C@]5(C)CC[C@@]4(C)[C@]3(C)CC[C@H]2C1(C)C`, for which the EC50 with NIH3T3 is 12300 nM; with A2780, 12000 nM; in the data set with HT-29, 5110 nM; in the data set on MCF7, 10700 nM; in the data set with SW-1736, 18700 nM; in the data set with A-375 it was 18700 nM.
With `CCN(CC)c1ccc2c(-c3ccccc3C(=O)N3CCCN(C(=O)[C@]45CC[C@@H](C)[C@H](C)[C@H]4C4=CC[C@@H]6[C@@]7(C)CC[C@H](OC(C)=O)C(C)(C)[C@@H]7CC[C@@]6(C)[C@]4(C)CC5)CC3)c3ccc(=[N+](CC)CC)cc-3oc2c1`, the concentration for a half-maximal effect (EC50) in the data set on NIH3T3 is 140 nM; in the data set on A2780 it was 20 nM; with HT-29 it was 40 nM; in the data set with MCF7, 30 nM; in the data set with SW-1736, 40 nM; in the data set with A-375, 40 nM.
Consider `CCN(CC)c1ccc2c(-c3ccccc3C(=O)O[C@H]3CC[C@@]4(C)[C@@H](CC[C@]5(C)[C@@H]4C(=O)C=C4[C@@H]6[C@@H](C)[C@H](C)CC[C@]6(C)CC[C@]45C)[C@@]3(C)C(=O)OCc3ccccc3)c3ccc(=[N+](CC)CC)cc-3oc2c1`, for which the concentration for a half-maximal effect (EC50) was found to be 1010 nM with NIH3T3; 1320 nM in the data set on A2780; 1710 nM in the data set with HT-29; 1380 nM in the data set on MCF7; 1520 nM with A-375.
Consider `CCN(CC)c1ccc2c(-c3ccccc3C(=O)N3CCCN(C(=O)[C@]45CCC(C)(C)C[C@H]4C4=CC[C@@H]6[C@@]7(C)CC[C@H](OC(C)=O)C(C)(C)[C@@H]7CC[C@@]6(C)[C@]4(C)CC5)CC3)c3ccc(=[N+](CC)CC)cc-3oc2c1.[Cl-]`, for which the half-maximal effective concentration (EC50) with NIH3T3 worked out at 170 nM; in the data set with A2780, 10 nM; with HT-29 it was 40 nM; in the data set on MCF7, 30 nM; in the data set with SW-1736, 30 nM; with A-375, 30 nM. Further, in data set [1], the selectivity ratio was determined as 17. Besides, the Drug uptake entry in data set [2] is given as “Active”.
Regarding `C=C(C)[C@@H]1CC[C@]2(C(=O)O)CC[C@]3(C)[C@H](CC[C@@H]4[C@@]5(C)CC[C@H](O)C(C)(C)[C@@H]5CC[C@]43C)[C@@H]12` [BETULINIC ACID], the EC50 with SW-1736 turned out to be 18300 nM; in the data set on A-375 it was 17100 nM.
